# Measurements of several laboratories.
# Protocols differ between the studies behind these lines.
Compound,target or system,test,setting,endpoint,result
CC(=O)NC[C@H]1CN(c2ccc(N3CCOCC3)c(F)c2)C(=O)O1,Streptococcus pyogenes,microbial growth,clinical isolate,MIC90,2 µg/mL
NCCCCC(=O)Nc1ccccc1/N=c1\cc(-c2ccc3c(c2)OCO3)oc2ccccc12,HCT-116,"cell growth or viability, CCK-8",1 µM,inhibition,3.02%
CN[C@H](CC(C)C)C(=O)N[C@H]1C(=O)N[C@@H](CC(N)=O)C(=O)N[C@H]2C(=O)N[C@H]3C(=O)N[C@H](C(=O)N[C@H](C(=O)O)c4cc(O)cc(O)c4-c4cc3ccc4O)[C@H](O)c3ccc(c(Cl)c3)Oc3cc2cc(c3O[C@@H]2O[C@H](CO)[C@@H](O)[C@H](O)[C@H]2O[C@H]2C[C@](C)(N)[C@H](O)[C@H](C)O2)Oc2ccc(cc2Cl)[C@H]1O,Streptococcus pyogenes,microbial growth,clinical isolate,MIC90,1 µg/mL
COc1ccc(NC(=O)NCc2cn(Cc3ccc(C)cc3)nn2)cc1,PC-9,"cell growth or viability, CCK-8","50 µM, 72 h",viability,113%
O=C(Nc1ccccc1/N=c1\cc(-c2ccc3c(c2)OCO3)oc2ccccc12)N1CCNCC1,HCT-116,"cell growth or viability, CCK-8",1 µM,inhibition,15.1%
CCOc1ccc(Nc2c3c(nc4ccccc24)CCC3)cc1,Leishmania infantum,"parasite growth, MTT",promastigote,EC50,645 nM
COc1ccc2/c(=N/c3ccccc3NC(=O)[C@@H](N)CO)cc(-c3ccc4c(c3)OCCO4)oc2c1,HCT-116,"cell growth or viability, CCK-8",1 µM,inhibition,14.7%
Cc1nc(Nc2ncc(C(=O)Nc3c(C)cccc3Cl)s2)cc(N2CC[C@H](O)C2)n1,DOHH-2,"cell growth or viability, ATP luminescence","10 µM, 72 h",inhibition,86%
O=C1OC[C@H]2OC(O)[C@H](O)[C@@H](O)[C@@H]2OC(=O)c2cc(O)c(O)c(O)c2-c2c(O)c(O)c3oc(=O)c4c(c(O)c(O)c5oc(=O)c2c3c54)-c2c1cc(O)c(O)c2O (mixture of isomers),Streptococcus mutans,"microbial killing, broth dilution",,MBC,400 µg/mL
C[C@@H]1[C@H](O)[C@@H](C)/C=C/C=C/C=C/C=C/C=C/C=C/C=C/[C@H](O[C@@H]2O[C@H](C)[C@@H](O)[C@H](N)[C@@H]2O)C[C@@H]2O[C@](O)(C[C@@H](O)C[C@@H](O)[C@H](O)CC[C@@H](O)C[C@@H](O)CC(=O)O[C@H]1C)C[C@H](O)[C@H]2C(=O)O,Leishmania infantum,"parasite growth, MTT",promastigote,IC50,1490 nM
CC[C@H]1OC(=O)[C@H](C)[C@@H](O[C@H]2C[C@@](C)(OC)[C@@H](O)[C@H](C)O2)[C@H](C)[C@@H](O[C@@H]2O[C@H](C)C[C@H](N(C)C)[C@H]2O)[C@](C)(O)C[C@@H](C)/C(=N\OCOCCOC)[C@H](C)[C@@H](O)[C@]1(C)O,Streptococcus pyogenes,microbial growth,clinical isolate,MIC90,2 µg/mL
Oc1cc(O)c2c(c1)O[C@H](c1cc(O)c(O)c(O)c1)[C@@H](O)C2,Streptococcus mutans,"microbial killing, broth dilution",,MBC,400 µg/mL
Nc1nc2ccc(-c3c/c(=N\c4ccccc4NC(=O)CCN4CCOCC4)c4ccccc4o3)cc2o1,HCT-116,"cell growth or viability, CCK-8",1 µM,inhibition,-4.11%
O=C1O[C@H]2[C@@H]3OC(=O)c4cc(O)c(O)c(O)c4-c4c(O)c(O)c5oc(=O)c6c(c(O)c(O)c7oc(=O)c4c5c76)-c4c(cc(O)c(O)c4O)C(=O)OC[C@H]3OC(O)[C@@H]2OC(=O)c2cc(O)c(O)c(O)c2-c2c1cc(O)c(O)c2O (mixture of isomers),Streptococcus mutans,"microbial killing, broth dilution",,MBC,200 µg/mL
COc1ccc2oc(-c3ccc4nc(N)oc4c3)c/c(=N\c3ccccc3NC(=O)CCN)c2c1,HCT-116,"cell growth or viability, CCK-8",1 µM,inhibition,45.5%
C[C@@H]1O[C@@H](OC[C@H]2O[C@@H](Oc3c(-c4ccc(O)c(O)c4)oc4cc(O)cc(O)c4c3=O)[C@H](O)[C@@H](O)[C@@H]2O)[C@H](O)[C@H](O)[C@H]1O,Streptococcus mutans,"microbial growth, disc diffusion",500 µg/disc,inhibition zone,14 mm
c1ccc(Oc2ccc(Nc3c4c(nc5ccccc35)CCC4)cc2)cc1,Leishmania infantum,"parasite growth, MTT",promastigote,EC50,539 nM
O=c1oc2c(O)c(O)cc3c(=O)oc4c(O)c(O)cc1c4c23,Streptococcus mutans,"microbial killing, broth dilution",,MBC,200 µg/mL
COc1ccc2/c(=N/c3ccccc3NC(=O)CN)cc(-c3ccc4c(c3)OCCO4)oc2c1,HCT-116,"cell growth or viability, CCK-8",1 µM,inhibition,11.4%
